Measured values taken from PMC8341375 (RSC Chemical Biology, 2021).

Columns and labels:
aromatase (CYP19) [1] = target: T1, aromatase (CYP19) (Homo sapiens, UniProt P11511); assay: CYP19/MFC aromatase inhibition assay; assay type: biochemical; details: for Fractional activity at saturation / Hill slope: dose-response fit, 7.5 nM P450, 25 μM MFC; for Hill slope: AR19 fixed to 1
T1 sequence (P11511 1-503): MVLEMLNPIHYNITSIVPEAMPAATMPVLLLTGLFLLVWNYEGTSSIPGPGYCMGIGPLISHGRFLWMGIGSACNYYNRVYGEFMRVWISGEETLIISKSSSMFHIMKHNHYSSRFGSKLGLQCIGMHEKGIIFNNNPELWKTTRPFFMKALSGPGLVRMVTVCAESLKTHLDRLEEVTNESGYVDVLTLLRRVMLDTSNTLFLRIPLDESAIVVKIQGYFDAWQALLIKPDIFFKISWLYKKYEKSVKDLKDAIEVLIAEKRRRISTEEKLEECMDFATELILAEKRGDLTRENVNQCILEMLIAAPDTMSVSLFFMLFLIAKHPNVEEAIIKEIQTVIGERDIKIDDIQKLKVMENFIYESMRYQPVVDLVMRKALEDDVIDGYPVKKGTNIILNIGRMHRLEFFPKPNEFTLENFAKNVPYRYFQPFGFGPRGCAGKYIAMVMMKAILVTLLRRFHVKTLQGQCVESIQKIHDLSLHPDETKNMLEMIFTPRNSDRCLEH

aromatase (CYP19) [2] = target: T1, aromatase (CYP19); details: noncompetitive AI; cited from earlier work
recombinant CYP19 = assay: Soret shifts by absorption spectroscopy; assay type: binding; details: titration of up to 100 μM, 2 μM ASD
Outline: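 Purified recombinant CYP19 (from codon-optimized CYP19A1 cDNA in pCW) at 2–3 μM in 100 mM potassium phosphate, pH 7.4. Test compound titrated (6–36 μM, then 100 μM) with ACN kept ≤3%, with or without 2 μM androstenedione. UV-Vis absorption scans after 10 min at 25 °C. Adducts were dithionite-reduced and exposed to CO in some runs.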

CYP19 = target: T2, CYP19 (Homo sapiens, UniProt P11511); assay: AR11 and AR13 steady-state kinetics assay; assay type: biochemical; details: nonlinear regression, no inhibitor
T2 sequence (P11511 1-503): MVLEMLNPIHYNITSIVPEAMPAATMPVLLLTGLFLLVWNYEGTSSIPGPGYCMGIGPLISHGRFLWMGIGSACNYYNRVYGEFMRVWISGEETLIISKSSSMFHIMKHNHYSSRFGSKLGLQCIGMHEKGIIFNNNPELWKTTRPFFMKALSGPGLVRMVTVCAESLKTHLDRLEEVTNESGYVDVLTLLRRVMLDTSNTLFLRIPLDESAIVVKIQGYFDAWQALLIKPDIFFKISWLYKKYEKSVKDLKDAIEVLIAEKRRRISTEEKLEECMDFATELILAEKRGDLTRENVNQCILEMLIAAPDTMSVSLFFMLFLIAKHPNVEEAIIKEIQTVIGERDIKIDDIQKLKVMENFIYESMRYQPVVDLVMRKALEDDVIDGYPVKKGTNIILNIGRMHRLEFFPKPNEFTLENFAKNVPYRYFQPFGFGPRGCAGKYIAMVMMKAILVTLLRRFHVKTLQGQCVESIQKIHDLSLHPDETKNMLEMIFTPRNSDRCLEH

[3] = substrate: COc1ccc2c(C(F)(F)F)cc(=O)oc2c1; assay: AR11 and AR13 steady-state kinetics assay; assay type: biochemical; details: other: nonlinear regression, no inhibitor; pH 7.4; 37.0 °C

With `CC/C(=C(\c1ccc(O)cc1)c1ccc(OCCNC)cc1)c1ccccc1` [Endoxifen, endoxifen] the IC50 (aromatase (CYP19) [1]; IC50, 7.5 nM P450, 25 μM MFC, 4-parameter logistic model (AR19: 3-parameter, Hill 1), ± SEM) was 30.9 ± 3.1 µM, the “Fractional activity at saturation” value (aromatase (CYP19) [1]) was 0.02 ± 0.02 and the Hill slope (aromatase (CYP19) [1]) was 2.27 ± 0.41. The Hill slope (aromatase (CYP19) [1]; listed as endoxifen) was 2, the Ki (aromatase (CYP19) [2]) was 4 µM and the “Soret peak shift from 395 nm in the CYP19 ASD-bound state” value (recombinant CYP19) was “did not induce a Soret peak shift”.

With `CC(=O)N1CCN(c2ccc(OCC3COC(Cn4ccnc4)(c4ccc(Cl)cc4Cl)O3)cc2)CC1` (stereo not shown) [Ketoconazole, ketoconazole] the “Fractional activity at saturation” value (aromatase (CYP19) [1]) was 0.03 ± 0.01 and the Hill slope (aromatase (CYP19) [1]) was 1.12 ± 0.07.

For `COc1ccc2c(C(F)(F)F)cc(=O)oc2c1` [MFC, 7-methoxy-4-(trifluoromethyl)coumarin], the “substrate Vmax” value (CYP19) was 0.731 pmol HFC min^−1 pmol^−1 P450.

B1: CYP19 (Homo sapiens) (protein)
chain: MVLEMLNPIHYNITSIVPEAMPAATMPVLLLTGLFLLVWNYEGTSSIPGPGYCMGIGPLISHGRFLWMGIGSACNYYNRVYGEFMRVWISGEETLIISKSSSMFHIMKHNHYSSRFGSKLGLQCIGMHEKGIIFNNNPELWKTTRPFFMKALSGPGLVRMVTVCAESLKTHLDRLEEVTNESGYVDVLTLLRRVMLDTSNTLFLRIPLDESAIVVKIQGYFDAWQALLIKPDIFFKISWLYKKYEKSVKDLKDAIEVLIAEKRRRISTEEKLEECMDFATELILAEKRGDLTRENVNQCILEMLIAAPDTMSVSLFFMLFLIAKHPNVEEAIIKEIQTVIGERDIKIDDIQKLKVMENFIYESMRYQPVVDLVMRKALEDDVIDGYPVKKGTNIILNIGRMHRLEFFPKPNEFTLENFAKNVPYRYFQPFGFGPRGCAGKYIAMVMMKAILVTLLRRFHVKTLQGQCVESIQKIHDLSLHPDETKNMLEMIFTPRNSDRCLEH
B1 gave a Km [3] of 28.48 µM.
